In brackets after ≈: the same amount, converted by molar mass.
Experiments:
[1] = liver microsomes, previous reports ref 30; cited from earlier work
[2] = In vivo pharmacokinetic profiles in male ICR mice; details: for AUC(0-t) / Cmax / Tmax / Vd / clearance / half-life / bioavailability: male, ICR, mouse, plasma; for bioavailability: oral
Procedure, shortened: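 SPF male ICR mice (22–23 g), three per route. Oral 10 mg/kg (1.0 mg/mL in 0.5% carboxymethyl cellulose/0.5% Tween 80); i.v. 2 mg/kg (0.4 mg/mL in 20% HP-β-CD with 4 mol/L HCl). Plasma extracted 20:1 with acetonitrile containing internal standard; LC-MS/MS, C18, isocratic acetonitrile/water 80:20 with 0.1% formic acid. Non-compartmental parameters; F = (AUCp.o.×dosei.v.)/(AUCi.v.×dosep.o.).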

[3] = Metabolic stability in liver microsomes; type: in vitro ADME; details: mouse and human liver microsomes, without NADPH
Procedure, shortened: (§1)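 The test compound, taken from a 10 mM DMSO stock and diluted to 100 μM in DMSO, was added to mouse or human liver microsomes and preincubated at 37 °C for 5 min. The reaction was started with buffer/NADPH working solution (5 mM); samples without NADPH were the negative controls. Aliquots at 0 and 30 min were quenched with internal standard, centrifuged at 4 °C, and measured by LC-MS/MS.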

[4] = Microsomal stability, human liver microsomes; type: in vitro ADME
Procedure, shortened: as §1

[5] = Microsomal stability, mouse liver microsomes; type: in vitro ADME
Procedure, shortened: as §1

M. tuberculosis H37Rv = assay: MIC against Mtb H37Rv, microplate alamar blue assay; type: cell-based, Mycobacterium tuberculosis; details: for MIC: Mycobacterium tuberculosis, H37RV
[6] = Human (% remaining at 30 min) With NADPH, with NADPH
[7] = Human (% remaining at 30 min) Without NADPH, without NADPH
[8] = Mouse (% remaining at 30 min) With NADPH, with NADPH
[9] = Mouse (% remaining at 30 min) Without NADPH, without NADPH

In the case of O=c1nc(N2CCN(CC3CCCCC3)CC2)sc2c([N+](=O)[O-])cc(C(F)(F)F)cc12 [Macozinone, reference compound], the “half-life (metabolic stability)” value [1] is given as 34 to 43 min, the AUC(0-t) ([2]; iv, 2 mg/kg) is given as 423 ng·h/mL and the Cmax ([2]; iv, 2 mg/kg) is given as 1230 ng/mL. The Tmax ([2]; iv, 2 mg/kg) was 1.98 min, the Vd ([2]; iv, 2 mg/kg) was 5.64 L/kg and the clearance ([2]; iv, 2 mg/kg) was 75.8 mL/min/kg. For the same compound, the half-life ([2]; iv, 2 mg/kg) was 51.6 min, the bioavailability ([2]; 10 mg/kg) was 16.7% and the AUC(0-t) ([2]; po, 10 mg/kg) was 354 ng·h/mL. The Cmax ([2]; po, 10 mg/kg) was 251 ng/mL, the Tmax ([2]; po, 10 mg/kg) was 15 min and the half-life ([2]; po, 10 mg/kg) was 101 min. The “metabolism in the absence of NADPH (in words)” value [3] was “neither macozinone nor 1d were metabolized”, the remaining at 0.5 h, 1 µM [4, 6] was 46.8% and the remaining at 0.5 h, 1 µM [4, 7] was 101%. It also gave a remaining at 0.5 h, 1 µM [5, 8] of 50.7% and a remaining at 0.5 h, 1 µM [5, 9] of 102%.
With N#Cc1cc(C(F)(F)F)cc2c(=O)nc(N3CCN(CC4CCCC4)CC3)sc12 [Compound 1c, 2-(4-(cyclopentylmethyl)piperazin-1-yl)-4-oxo-6-(trifluoromethyl)-4H-benzo[e][1,3]thiazine-8-carbonitrile] the MIC (M. tuberculosis H37Rv) was 0.2 µM (≈ 0.0845 µg/mL).
In the case of N#Cc1cc(C(F)(F)F)cc2c(=O)nc(N3CCN(CC4CCOC4)CC3)sc12 (centres unmarked) [Compound 1e, 4-Oxo-2-(4-((tetrahydrofuran-3-yl)methyl)piperazin-1-yl)-6-(trifluoromethyl)-4H-benzo[e][1,3]thiazine-8-carbonitrile], the “loss of potency relative to cyclopentyl methyl 1c” value (M. tuberculosis H37Rv; Mtb H37Rv MIC) is reported as 10 fold.
In the case of N#Cc1cc(C(F)(F)F)cc2c(=O)nc(N3CCN(CC4COC4)CC3)sc12 [Compound 1f, 2-(4-(oxetan-3-ylmethyl)piperazin-1-yl)-4-oxo-6-(trifluoromethyl)-4H-benzo[e][1,3]thiazine-8-carbonitrile], the “antimycobacterial activity (in words)” value (M. tuberculosis H37Rv; Mtb H37Rv) is reported as “inactive”.
For N#Cc1cc(C(F)(F)F)cc2c(=O)nc(N3CCN(CC4CCCCC4)CC3)sc12 [Compound 1d, 2-(4-(cyclohexylmethyl)piperazin-1-yl)-4-oxo-6-(trifluoromethyl)-4H-benzo[e][1,3]thiazine-8-carbonitrile], the “increase in the volume of distribution (V) relative to macozinone” value ([2]; i.v. dosing, mice) was 2.0 fold, the AUC(0-t) ([2]; iv, 2 mg/kg) was 445 ng·h/mL and the Cmax ([2]; iv, 2 mg/kg) was 1340 ng/mL. The Tmax ([2]; iv, 2 mg/kg) was 1.98 min, the Vd ([2]; iv, 2 mg/kg) was 11.3 L/kg and the clearance ([2]; iv, 2 mg/kg) was 71.2 mL/min/kg. For the same compound, the half-life ([2]; iv, 2 mg/kg) was 110 min, the bioavailability ([2]; 10 mg/kg) was 7.8% and the AUC(0-t) ([2]; po, 10 mg/kg) was 174 ng·h/mL. The Cmax ([2]; po, 10 mg/kg) was 110 ng/mL, the Tmax ([2]; po, 10 mg/kg) was 15 min and the half-life ([2]; po, 10 mg/kg) was 104 min. The “decrease of oral bioavailability relative to macozinone” value ([2]; mice) was “twofold”, the maximum plasma concentration ([2]; oral dosing, male ICR mice) was 240 nM and the MIC (M. tuberculosis H37Rv) was 0.13 µM (≈ 0.0567 µg/mL). For the same compound, the “metabolism in the absence of NADPH (in words)” value [3] was “neither macozinone nor 1d were metabolized”, the “cytotoxicity (in words)” value (Vero cells) was “no cytotoxicity” and the remaining at 0.5 h, 1 µM [4, 6] was 26.3%. For the same compound, the remaining at 0.5 h, 1 µM [4, 7] was 102%, the remaining at 0.5 h, 1 µM [5, 8] was 38.6% and the remaining at 0.5 h, 1 µM [5, 9] was 96.4%.
